Laboratory results from PubChem BioAssay AID685 (PCMD, 2007).
The whole screen tested about 30,000 compounds, of which about 80 (0.3%) were called active. The sample holds actives, similar compounds and a random draw of the others, so the mix is not that of the screen.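 The calls were made as follows: active = mutant and wild-type yeast strains alike exhibit over 30% growth inhibition; inconclusive = a strain exceeds 50% while the second remains under 30%; inactive = the rest.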

Assay: S. cerevisiae growth inhibition, turbidity – wild-type and eIF2Bepsilon R284H mutant, A595, cytotoxicity control for eIF2B function restoration project, primary screen (AID 685);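 also: 0% = untreated cell controls and 100% = YPD media blanks without cells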
Conditions: 16 h, stronger effect = higher value, screened at 25 µM (by protocol)
Outline: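 Schedule: 16 h growth with compound, 30 °C. System: yeast, wild-type or eIF2Bepsilon-R284H mutant. Doses: one dose, 25 µM compound[…]. Buffer or medium: YPD. Signal: turbidity measured as absorbance at 595 nm. Read-out basis: growth inhibition (%) versus cell controls and blanks.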

[1] = S. cerevisiae eIF2Bepsilon-R284H mutant growth

Compound	growth inhibition [1]	growth inhibition (S. cerevisiae wild-type growth)
Cc1cc(-c2ccccc2)nc(N2CCC(C(=O)NC34CC5CC(CC(C5)C3)C4)CC2)n1	-19.1%	2.16% (inactive)
Cc1[nH][nH]c(=O)c1N=Nc1ccccc1	8.33%	25.8% (inactive)
O=C(CN1CCOCC1)Nc1ccccc1	12.8%	11.2% (inactive)
CCc1cc(Br)ccc1NC(=O)C1CCCO1 (centres undefined)	18.5%	-7.78% (inactive)
O=C(N/N=C/c1ccc(O)cc1)/C(=C/c1ccc([N+](=O)[O-])cc1)NC(=O)c1ccccc1	15%	5% (inactive)
CCCOc1ccc(C2NC(=O)NC(c3ccccc3)=C2C(C)=O)cc1OCC (centres undefined)	7.89%	4.64% (inactive)
CC1CCc2c(sc3nc4n(c(=O)c23)CCS4)C1 (centres undefined)	15.4%	36.9% (inactive)
CC1CCC2(CC1)NC(=O)N(CC(=O)c1cccn1C)C2=O (centres undefined)	-4.76%	3% (inactive)
CCOCCOCCC(C(=O)O)P(=O)(c1ccccc1)c1ccccc1 (centres undefined)	16.7%	13.8% (inactive)
COc1cccc2c1OCC1COc3c(c(=O)n(C)c(=O)n3C)C21 (centres undefined)	8.33%	14.8% (inactive)
COC(=O)Nc1ncc(CN2CCCCC2)s1	6.45%	-0.8% (inactive)
O=c1c2ccccc2nc2n1C1(CCCCC1)Cc1ccccc1-2	2.94%	5.38% (inactive)
CCOc1ccc(NC(=O)C2CCCN(C(=O)Nc3ccccc3)C2)cc1 (centres undefined)	8.33%	16.3% (inactive)
O=C(Cn1cnc2ccccc2c1=O)NCC1COc2ccccc2O1 (centres undefined)	10.9%	3.57% (inactive)
CCc1ccc(NC(=O)CN2C(=O)CSC2=O)cc1	-8.82%	5% (inactive)
CCOc1ccc(-c2nc(C)sc2CC(=O)O)cc1	14.9%	16.7% (inactive)
CCn1nccc1C(=O)Nc1ccc(Cl)c(Cl)c1	-8.33%	12.8% (inactive)
COC(=O)/C(NC(C)=O)=C(\C)c1ccc(Cl)cc1	-32.3%	8.3% (inactive)
COc1ccc(NC(=O)CC2COc3ccccc3O2)c(OC)c1 (centres undefined)	19.1%	20% (inactive)
Cc1ccc(S(=O)(=O)Oc2ccc(/C=N/NC(=O)c3c(Cl)cnn3C)cc2)cc1	0%	11.2% (inactive)
O=c1c2ccccc2nc(CSc2nnnn2-c2ccccc2)n1-c1ccccc1	-14.8%	-3.81% (inactive)
Cn1c(N)c(C(=O)COC(=O)C23CC4CC(CC(C4)C2)C3)c(=O)n(C)c1=O	11.6%	6.55% (inactive)

Compound	growth inhibition [1]	growth inhibition (S. cerevisiae wild-type growth)
Cc1ccc(Cc2c(C)nc3nc(SCC(=O)NCCN4CCOCC4)nn3c2C)cc1	0%	3.33% (inactive)
Cc1cc(C(=O)Nc2ccccc2N2CCOCC2)c2ccccc2n1	15.2%	28.1% (inactive)
C=C(C)CSc1nnc(-c2ccc(C)cc2)n1N	10.3%	-3.2% (inactive)
Cc1cccn2c(=O)c(/C=C(\C#N)S(=O)(=O)c3ccc(Cl)cc3)c(N3CCC(C(N)=O)CC3)nc12	0%	7.31% (inactive)
Cc1cc(C)n(-c2ccc(Cl)c(C(=O)O)n2)n1	-10%	22.7% (inactive)
CCC1CCCCN1CCCNC(=O)C1CCC(Cn2c(=O)[nH]c3ccccc3c2=O)CC1 (centres undefined)	15.6%	10% (inactive)
CCOc1cc(NC(=O)c2cnccn2)c(OCC)cc1NC(=O)c1ccc(C)cc1	-33.3%	-5.09% (inactive)
O=C(c1ccc(CN2CCOCC2)cc1)N1CCN(c2ccccc2F)CC1	8.33%	11.9% (inactive)
CC(C)N(C(=O)COC(=O)c1ccccc1C(=O)N1CCN(c2ccc(F)cc2)CC1)C(C)C	-1.35%	-10% (inactive)
Cc1ccc(S(=O)(=O)N(c2cccc(C)c2)C2CCS(=O)(=O)C2)cc1 (centres undefined)	0%	8.71% (inactive)
CCCc1nc2sc3c(c2c(=O)n1NC(=O)CCCl)CCCC3	9.3%	-7.93% (inactive)
Cc1[nH][nH]c(=O)c1C(c1ccc(-c2ccc(Cl)cc2)o1)c1c(C)[nH][nH]c1=O	63%	75.8% (active)
CCn1nc(C)c(NC(=O)/C=C/c2ccc(OC)c(COc3ccc(Br)cc3)c2)c1C	50%	54.5% (active)
COc1ccc(-c2cc(C)nc3nc(N)nn23)cc1	13.3%	1.72% (inactive)
COC(=O)c1ccc(/C=N\n2c(C)nnc2C)cc1	-3.85%	-0.22% (inactive)
CCn1cc(C(=O)NCC2CCCO2)c(=O)c2cc(S(=O)(=O)N3CCCCC3)ccc21 (centres undefined)	-11.1%	6.79% (inactive)
COc1ccc(CN2CCCCC2C)cc1OC (centres undefined)	12.5%	8.46% (inactive)
CC(C)(C)n1nnnc1C(c1ccc(F)cc1)N1CCN(Cc2ccc3c(c2)OCO3)CC1 (centres undefined)	-18.2%	15% (inactive)
O=C(CN1CCSCC1)N/N=C/c1ccc(F)cc1	17.5%	10% (inactive)
CCCCN(CC)CCNC(=O)c1[nH]c(C)c(C(C)=O)c1C	17.6%	11.2% (inactive)
CCN(c1ccccc1)S(=O)(=O)c1ccc(NC(=O)C(C)(C)C)cc1	15%	-4.62% (inactive)
Cc1ccc(OCC(=O)Nn2cnc3ccccc32)cc1	-33.3%	-14% (inactive)

Compound	growth inhibition [1]	growth inhibition (S. cerevisiae wild-type growth)
CN(Cc1ccccc1)C(=O)COc1ccccc1	16.7%	1.03% (inactive)
CCn1c(-c2ccoc2C)n[nH]c1=S	22.8%	21.4% (inactive)
CC(=O)Nc1cccc(Oc2cc(C#N)c(C#N)cc2N2CCOCC2)c1	-4.55%	-7.1% (inactive)
CC(OC(=O)CN1C(=O)C2CCCCC2C1=O)C(=O)Nc1ncc(Cl)cc1Cl (centres undefined)	15.2%	19.3% (inactive)
N/C(=N\OC(=O)Nc1ccc(Cl)c(Cl)c1)c1ncc(C(F)(F)F)cc1Cl	30.3%	35.2% (active)
Cc1ccc(C(=O)N2CCCC2)c(F)c1F	20%	0.21% (inactive)
OC(CNCC1CCCO1)Cn1c2ccc(Br)cc2c2cc(Br)ccc21 (centres undefined)	100%	86.7% (active)
Cc1ccccc1-c1nnc(SCC(=O)NCc2ccc3c(c2)OCO3)n1C	8.14%	13.1% (inactive)
FC(F)(F)c1nnc2ccc(N3CCN(c4ccccc4)CC3)nn12	9.68%	11.8% (inactive)
COc1ccc(CCNC(=O)CN(c2ccccc2)S(C)(=O)=O)cc1OC	12.8%	18.3% (inactive)
CCCCN1C(=O)/C(=C2/C=CC=CN2C)SC1=S	18.9%	21.5% (inactive)
Cc1ccc(S(=O)(=O)NC(=O)COc2ccccc2C)cc1	10.5%	6.06% (inactive)
Cc1ccc(S(=O)(=O)N2CCN(S(=O)(=O)N3CCOCC3)CC2)cc1	-11.9%	10.3% (inactive)
c1ccc(CSCCc2ccncc2)cc1	20%	22.3% (inactive)
O=C1CC(Sc2ncn[nH]2)C(=O)N1c1ccccc1 (centres undefined)	56.8%	43.7% (active)
Cc1[nH]n(-c2cccc(Cl)c2)c(=O)c1/C=N/n1c(C)nc2ccccc2c1=O	2.56%	21% (inactive)
Cc1ccc(-c2noc(CSc3nnc(-c4ccncc4)n3-c3ccc(F)cc3)n2)cc1	11.6%	17.6% (inactive)
COc1cc2c(cc1OC)C(C(C)C)=NC(C)(C)C2	3.13%	7.59% (inactive)
Cc1nnc(SCC(=O)Nc2ncc3c(n2)CC(C)(C)CC3=O)s1	10.3%	35% (inactive)
CCN(CC)C(=O)CSc1ncnc2c1cnn2-c1ccccc1	-12.9%	1.3% (inactive)
CCOCCCNC(=O)C(NC(=O)CNC(=O)c1ccccc1)c1ccc(C)cc1 (centres undefined)	0%	1.25% (inactive)
CC(C)=C1SC(N2CCN(c3cccc(C)c3)CC2)=NC1=O	16.2%	11.8% (inactive)

Compound	growth inhibition [1]	growth inhibition (S. cerevisiae wild-type growth)
O=C(CCc1ccccc1)NCc1cccnc1	4.55%	-12.1% (inactive)
OC(C#CCN1CCOCC1)(c1ccccc1)C1CCCCC1 (centres undefined)	7.89%	34.3% (inactive)
CCOC(=O)C1C(=O)NCC1c1ccccc1 (centres undefined)	22.1%	11.5% (inactive)
CCOCCCNC(=O)c1c[nH]c2cc(C)ccc2c1=O	-17.9%	16.6% (inactive)
CCN(c1ccccc1)S(=O)(=O)c1ccc(C(=O)Nc2nccs2)cc1	0%	18.7% (inactive)
CCOC(=O)C1=C(C)NC(SC)=NC1c1ccccc1 (centres undefined)	-3.45%	-15.1% (inactive)
CC(C)(C)NC(=O)CN(Cc1cccs1)C(=O)CNS(=O)(=O)c1ccccc1	14.1%	11.6% (inactive)
CCN(CC)S(=O)(=O)c1ccc2c3c(cccc13)C(=O)S2	-4.76%	16.2% (inactive)
COc1ccc(-c2cc(C(F)(F)F)nc(NCc3cccnc3)n2)cc1	25.5%	15.3% (inactive)
COc1ccc(N2CCN(C(=O)CCc3nc(-c4ccc(C)cc4)no3)CC2)cc1	5%	10% (inactive)
CCOC(=O)c1ccc(N2C(=O)CC(Sc3nc(O)c(CC)c(=O)[nH]3)C2=O)cc1 (centres undefined)	0%	-8% (inactive)
CCN1CCCC1Cn1cnc2c([nH]c3cc(OC)ccc32)c1=O (centres undefined)	8.7%	10% (inactive)
Cc1ccc(S(=O)(=O)N(C)C2(C)CCS(=O)(=O)C2)cc1 (centres undefined)	5%	-6.15% (inactive)
CC(C)NC(=O)C(=O)NCCN1CCN(S(=O)(=O)c2ccc(Cl)cc2)CC1	7.69%	7.31% (inactive)
O=C(NC(=O)c1ccccc1)NC(=O)c1ccccc1	5.26%	12.5% (inactive)
CCOC(=O)c1ccc2c(c1)nc(SCC(=O)NC(C)C)n2CC	7.69%	3.45% (inactive)
C=CCNC(=O)c1ccc(C)c(Br)c1	0%	6.76% (inactive)
O=c1[nH]nc(CSCc2ccccc2Cl)[nH]1	-3.13%	-3.79% (inactive)
COC(=O)c1c(C)c(C)nc(N)c1C#N	-9.52%	-10.8% (inactive)
CCCCNC(=O)C1CCCN(S(=O)(=O)c2ccc(S(=O)(=O)NCC(C)C)cc2)C1 (centres undefined)	28.2%	0.77% (inactive)
Cc1ccc(C2C(C#N)C(C#N)N3CCCN23)cc1 (centres undefined)	13%	-7.5% (inactive)
